From article PMC4090943 (Bioorganic & medicinal chemistry letters, 2014)

Tests used:
[1] = tested on: 68 clinically relevant GPCRs, ion channels, kinases, and transporters; test: LeadProfilingScreen radioligand binding assay panel; conditions: 10 μM compound; 68 targets
[2] = tested on: marble burying; test: Mouse marble burying model of anxiety; type: in vivo; conditions: mice, IP, 15 minute pretreatment; P < 0.05 vs. vehicle, Dunnett's test
How it was run: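 Naïve mice given the test compound IP, with a vehicle control group, and then placed with glass marbles in deep bedding. The read-out was the number of marbles buried. n = 7-8 per dose. Each dose group was compared with the vehicle group by Dunnett's test (P < 0.05).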

[3] = tested on: the other seven mGlus; test: Cell based functional mGlu selectivity assays; conditions: 10μM
[4] = Rat PO tissue distribution study; type: in vivo, male Sprague-Dawley rats; conditions: rat PO 10 mg/kg, 60 min
How it was run: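 Male Sprague-Dawley rats (n=2 per time point) received a single 10 mg/kg oral dose in 10% Tween 80 in 0.5% MC. At 60 min they were euthanized and decapitated, and blood, hepatic portal vein and brain were collected. After protein precipitation, plasma and brain homogenate supernatants were analysed by LC-MS/MS.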

[5] = biological target: rat mGlu5 (Rattus norvegicus, UniProt P31424); test: Calcium mobilization mGlu5 assay; type: cell-based; conditions: HEK293A cells expressing rat mGlu5; EC80 glutamate; average of n ≥ 3
[6] = tested on: marble burying; conditions: mice; ref 7a,d; cited from earlier work
[7] = non-human primate regulatory toxicology studies; cited from earlier work

rat mGlu5, sequence (P31424 21-1203): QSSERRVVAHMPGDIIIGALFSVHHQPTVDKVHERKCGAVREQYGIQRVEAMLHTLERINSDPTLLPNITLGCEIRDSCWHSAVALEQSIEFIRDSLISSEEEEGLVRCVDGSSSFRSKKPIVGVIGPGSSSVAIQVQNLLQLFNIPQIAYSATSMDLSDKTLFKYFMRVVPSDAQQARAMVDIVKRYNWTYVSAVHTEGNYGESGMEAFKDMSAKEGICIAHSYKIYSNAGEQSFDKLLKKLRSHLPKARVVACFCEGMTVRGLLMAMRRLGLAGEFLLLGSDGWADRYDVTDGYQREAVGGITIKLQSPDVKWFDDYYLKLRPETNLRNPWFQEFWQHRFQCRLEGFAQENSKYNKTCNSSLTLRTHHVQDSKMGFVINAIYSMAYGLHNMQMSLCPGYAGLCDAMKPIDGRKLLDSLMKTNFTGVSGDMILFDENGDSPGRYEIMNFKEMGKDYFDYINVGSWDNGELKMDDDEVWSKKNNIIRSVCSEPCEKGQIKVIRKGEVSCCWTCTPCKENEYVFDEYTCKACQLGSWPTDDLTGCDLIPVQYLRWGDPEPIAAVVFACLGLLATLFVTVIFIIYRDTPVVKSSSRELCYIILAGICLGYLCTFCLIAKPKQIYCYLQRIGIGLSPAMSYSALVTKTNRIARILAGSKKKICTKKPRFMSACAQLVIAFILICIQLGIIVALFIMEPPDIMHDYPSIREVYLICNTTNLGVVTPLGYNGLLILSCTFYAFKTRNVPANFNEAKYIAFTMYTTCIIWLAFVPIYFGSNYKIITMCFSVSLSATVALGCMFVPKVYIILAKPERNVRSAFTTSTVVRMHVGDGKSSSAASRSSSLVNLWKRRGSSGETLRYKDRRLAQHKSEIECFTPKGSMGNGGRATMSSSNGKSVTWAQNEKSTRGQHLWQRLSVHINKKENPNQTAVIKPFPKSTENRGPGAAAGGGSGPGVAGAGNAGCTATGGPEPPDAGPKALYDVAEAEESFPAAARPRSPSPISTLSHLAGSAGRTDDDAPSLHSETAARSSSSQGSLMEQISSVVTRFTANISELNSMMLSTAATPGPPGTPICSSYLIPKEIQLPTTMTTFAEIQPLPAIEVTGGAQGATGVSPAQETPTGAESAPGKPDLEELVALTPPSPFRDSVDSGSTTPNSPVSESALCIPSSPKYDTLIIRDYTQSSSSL

Row | SMILES | mGlu5 pIC50 (± SEM) [5] | also measured
1 | O=C(Nc1cncc(Oc2cncnc2)n1)c1cc(Cl)ccn1 [Compound 68, 4-chloro-N-(6-(pyrimidin-5-yloxy)pyrazin-2-yl)picolinamide] |  | significant responses (>50% inhibition of radioligand binding) in panel [1]: no significant responses were found; doses giving statistically significant inhibition of marble burying [2]: greater than or equal to 10 mg/kg; activity against the other seven mGlus [3]: no detectable activity; HPV (hepatic portal vein) concentration [4]: 1.31 µM; brain concentration [4]: 1450 nM; plasma concentration [4]: 920 nM
2 | O=C(Nc1cncc(Oc2cncc(F)c2)n1)c1cc(Cl)cc(Cl)c1 [Compound 47] | <4.5 | 
3 | O=C(Nc1cncc(Oc2cncc(F)c2)n1)c1ccncn1 [Compound 63] | <4.5 | 
4 | Cc1ccc(C(=O)Nc2cncc(Oc3cncnc3)n2)s1 [Compound 65] | <4.5 | 
5 | O=C(Nc1cncc(Oc2cncc(F)c2)n1)c1cccnc1 [Compound 60] | <4.5 | 
6 | COc1cc(OC)cc(C(=O)Nc2cncc(Oc3cncc(F)c3)n2)c1 [Compound 49] | <4.5 | 
7 | O=C(Nc1cncc(Oc2cncc(F)c2)n1)c1cc(F)cc(F)c1 [Compound 46] | <4.5 | 
8 | Cc1cccc(C#Cc2ccccc2)n1 [MPEP] |  | effect on marble burying [6]: inhibit marble burying
9 | CN1CC(=O)NC1=NC(=O)Nc1cccc(Cl)c1 [fenobam] |  | effect on marble burying [6]: inhibit marble burying
10 | O=C(Nc1cncc(Oc2cncc(F)c2)n1)c1cccc(Cl)c1F [Compound 42] | <4.5 | 
11 | O=C(Nc1cncc(Oc2cncc(F)c2)n1)c1cccnn1 [Compound 61] | <4.5 | 
12 | O=C(c1ccc(OC(F)F)c(C#Cc2ccccn2)c1)N1Cc2cccnc2C1 [GRN-529] |  | toxicology finding [7]: biliary epithelial hyperplasia
13 | N#Cc1cc(F)cc(C(=O)Nc2cncc(Oc3cncc(F)c3)n2)c1 [Compound 50] | <4.5 | 
